Experimental findings from ChEMBL document CHEMBL1145810, “Synthesis and complement inhibitory activity of B/C/D-ring analogues of the fungal metabolite 6,7-diformyl-3',4',4a',5',6',7',8',8a'-octahydro-4,6',7'-trihydroxy- 2',5',5',8a'-tetramethylspiro[1'(2'H)-naphthalene-2(3H)-benzofuran]” (J Med Chem, 2003) are described below.

The species named for assay [1] is Homo sapiens. The assay can be described thus: Ability to inhibit complement-mediated erythrocyte lysis (hemolysis) in human serum. It is filed as functional, organism-based. Summed up:
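Antibody-sensitized sheep erythrocytes incubated with compound and diluted human serum, 60 min at 37 °C. Cells pelleted by centrifugation; released hemoglobin read at 410 nm in supernatant. Each sample paired with a serum-free control for complement-independent lysis, which was subtracted. Fractional inhibition taken relative to the no-compound sample.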

A short description of assay [2]: Inhibitory activity against proteolytic release of C5a in activated human serum was determined. It is filed as functional. Summed up: (§1)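 Human serum (73% of final volume) equilibrated with a range of compound concentrations dissolved in 0.10 M HEPES, 0.15 M NaCl, pH 7.4. Serum then activated with heat-aggregated IgG, and C5a[desArg] and C3a[desArg] quantified. Fractional inhibition taken relative to the no-compound sample and to the background level without aggregated IgG. n = 3 (one compound n = 2).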

Assay [3] is described as follows: Inhibitory activity against proteolytic release of C3a in activated human serum was determined. It is filed as functional. Summed up:
as §1

For assay [4], the species on record is Oryctolagus cuniculus. The assay can be described thus: Ability to inhibit lysis of rabbit erythrocytes by the alternative complement pathway was determined. It is filed as functional, organism-based. Summed up:
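Alternative-pathway hemolysis of rabbit erythrocytes. Cells incubated with compound and human serum for 60 min at 37 °C. Supernatant hemoglobin read at 410 nm after centrifugation. Serum-free background was subtracted and inhibition taken relative to the no-compound sample.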

SMILES strings stand for the structures.

`O=C(O)c1ccc(O)c2c1OC1(CCCCC1)C2`: the IC50 in assay [1] came out at 3000 µM.
As to `COc1ccc(C(=O)O)c2c1CC1(CCCCC1)O2`, the IC50 in assay [1] came to 1300 µM; in assay [2], 5000 µM; in assay [3], 22000 µM; in assay [4], 2200 µM.
With `COc1cc(C=O)c(C(=O)O)c2c1CC1(CCCCC1)O2`, the IC50 in assay [1] was found to be 1700 µM; in assay [4] it was 1900 µM.
Regarding `O=C(O)c1ccc(O)cc1O` [2,4-DIHYDROXYBENZOIC ACID], in assay [2], the half-maximal inhibitory concentration (IC50) came out at 22000 µM.
For the compound `C[C@@H]1CCC2C(C)(C)[C@H](O)[C@H](O)C[C@]2(C)C12Cc1c(O)cc(C(=O)O)c(C=O)c1O2` (stereo partly drawn), the IC50 in assay [1] amounted to 570 µM; in assay [2], 3000 µM; in assay [4], 330 µM.
`COc1ccc(C(=O)O)c(O)c1CC1=CCCCC1` came in with an IC50 in assay [1] of 2100 µM.
As to `COc1cc(C(=O)O)cc(O)c1CC1=CCCCC1`, the IC50 in assay [1] is 820 µM; in assay [4] it was 3500 µM.
As for `COc1cc(C(=O)O)c(C=O)c2c1CC1(CCCCC1)O2`, the IC50 stood at 160 µM in assay [1], 500 µM in assay [2] and 730 µM in assay [4].
As for `COc1ccc(C=O)c2c1CC1(CCCCC1)O2`, the values for the IC50 in assay [2] and in assay [3] were 8000 µM and 13000 µM, respectively.
Consider `O=C(O)c1ccccc1O` [SALICYLIC ACID], for which, in assay [2], the IC50 worked out at 21000 µM.
For the compound `O=C(O)c1cc(O)c2c(c1)OC1(CCCCC1)C2`, the results for the IC50 in assay [1] and in assay [4] were 1500 µM and 3800 µM, respectively.
The matching figures for `COc1cc(C(=O)O)c(C(=O)O)c2c1CC1(CCCCC1)O2`: 800 µM and 1200 µM.
Consider `COc1cc2c(c3c1CC1(CCCCC1)O3)C(=O)OC2`, for which the concentration for half-maximal inhibition (IC50) in assay [2] amounted to 1300 µM; in assay [3] it was 700 µM.
On to `COc1cc(C(=O)O)cc2c1CC1(CCCCC1)O2`, for which the IC50 was determined as 530 µM in assay [1] and 2200 µM in assay [4].
